Reference: ChEMBL document CHEMBL5252523, “Searching for New Leads for Tuberculosis: Design, Synthesis, and Biological Evaluation of Novel 2-Quinolin-4-yloxyacetamides” (J Med Chem, 2016)
Values after ≈ are worked out from the molar mass of the structure shown.

Columns and labels:
[1] = Chromatographic hydrophobicity index, log D of the compound in phosphate buffer at pH 7.4 by UV-HPLC analysis; type: physicochemical
[2] = Cytotoxicity against human HepG2 cells assessed as cell growth inhibition incubated for 48 hrs by CellTiter-Glo reagent based analysis; type: toxicity
Outline: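 HepG2 cells kept in Eagle's MEM with 10% heat-inactivated FBS, 1% NEAA and penicillin/streptomycin, seeded at ~3000 cells/well onto pre-dispensed compound. Incubation was 48 h at 37 °C, 5% CO2. Plates were equilibrated to room temperature, CellTiter-Glo was added, and ATP luminescence was read after 10 min as the viability read-out.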

[3] = Artificial membrane permeability of the compound incubated for 3 hrs by HPLC analysis; type: ADME; settings: PAMPA, read-out: permeability
[4] = Kinetic aqueous solubility of compound in phosphate buffer at pH 7.4 incubated for 1 hrs by CLND assay; type: physicochemical; settings: read-out: Kinetic_solubility
[5] = tested on: Mycobacterium tuberculosis; assay: Antimycobacterial activity against Mycobacterium tuberculosis H37Rv ATCC 25618 assessed as inhibition of microbial growth incubated for 6 days by resazurin based assay; type: functional; settings: H37Rv ATCC 25618, 144 h, time 6 day
Outline: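 Ten two-fold dilutions made in neat DMSO, tested in Middlebrook 7H9 with the H37Rv inoculum. Controls: isoniazid from 4 μg/ml as positive control; rifampicin 1 μM as no-growth control. Plates sat sealed at 37 °C without shaking for 6 days.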

Compound	chromatographic logD [1]	IC50 at 48 h [2] [µM]	Papp at 3 h [3] [×10⁻⁶ cm/s]	solubility kinetic at 1 h [4] [µM]	MIC [5] [µM]
COc1ccc2nc(C)cc(OCC(=O)Nc3ccccc3)c2c1	4.28	39.8	37	63 (≈ 20.3 µg/mL)	2
COc1cccc(NC(=O)COc2cc(C)nc3ccc(OC)cc23)c1	4.49	> 100	47	35 (≈ 12.3 µg/mL)	6.4
COc1ccc2nc(C)cc(NC(=O)C(=O)Nc3cc(C)cc(C)c3)c2c1	6.47	> 100		10 (≈ 3.63 µg/mL)	> 125
COc1cc2nc(C)cc(OCC(=O)Nc3cc(C)cc(C)c3)c2cc1OC	4.84	10	60.5		> 250
COc1ccc2nc(C)c(NC(=O)C(=O)Nc3cc(C)cc(C)c3)c(O)c2c1	3.76	> 100		10 (≈ 3.79 µg/mL)	> 125
COc1ccc2nc(C)cc(OCc3nc4ccccc4[nH]3)c2c1	3.59	> 100		13 (≈ 4.15 µg/mL)	16
COc1ccc2nc(C)cc(OCc3ccc4ccccc4n3)c2c1	5.48	31.6	47	21 (≈ 6.94 µg/mL)	32
COc1ccc2nc(C)cc(OCC(=O)Nc3ccc(Cl)c(C(F)(F)F)c3)c2c1	6.22	79.4		17 (≈ 7.22 µg/mL)	47
COc1ccc2nc(C)cc(OCC(=O)Nc3cc(C)c(OC)c(C)c3)c2c1	4.99	7.94	32	17 (≈ 6.47 µg/mL)	1
COc1ccc2nc(C)cc(OCC(=O)Nc3c(C)cccc3C)c2c1	4.55	> 100	63	112 (≈ 39.2 µg/mL)	125
COc1ccc2nc(C)cc(OC(C(=O)Nc3cc(C)cc(C)c3)c3ccccc3)c2c1 (stereo not given)	7.13	> 100	< 3	2 (≈ 0.853 µg/mL)	> 125
Cc1cc(C)cc(NC(=O)COc2cc(C)nc3ccc(C(F)(F)F)cc23)c1	6.67	> 100	< 3	10 (≈ 3.88 µg/mL)	> 250
Cc1cc(C)cc(NC(=O)COc2cc(C(F)(F)F)nc3cc4c(cc23)OCO4)c1	6.73	> 100	< 3	< 1	> 250
COc1ccc2nc(C)cc(OCC(=O)Nc3ccc(Br)c(C)c3)c2c1	5.95	15.8		< 1	3.9
COc1ccc2nc(C)cc(NCC(=O)Nc3cc(C)cc(C)c3)c2c1	3.59	6.31	31	204 (≈ 71.3 µg/mL)	47
Cc1cc(C)cc(NC(=O)COc2cc(C(F)(F)F)nc3ccc(OC(F)(F)F)cc23)c1	7.96	> 100	< 0.3	34 (≈ 15.6 µg/mL)	> 250
Cc1cc(C)cc(NC(=O)COc2cc(C)nc3ccc(OC(F)(F)F)cc23)c1	6.79	> 100	< 3		> 250
Cc1cc(C)cc(NC(=O)COc2cc(C)nc3ccc(F)cc23)c1	5.79	63.1	31	28 (≈ 9.47 µg/mL)	15.6

Compound	chromatographic logD [1]	IC50 at 48 h [2] [µM]	Papp at 3 h [3] [×10⁻⁶ cm/s]	solubility kinetic at 1 h [4] [µM]	MIC [5] [µM]
COc1ccc2nc(C(F)(F)F)cc(OCC(=O)Nc3cc(C)cc(C)c3)c2c1	7.02	> 100	< 1	15 (≈ 6.07 µg/mL)	> 250
COc1ccc2c(OCC(=O)Nc3cc(C)cc(C)c3)cc(C)nc2c1	5.59	50.1			> 250
CSc1ccc2nc(C)cc(OCC(=O)Nc3cc(C)cc(C)c3)c2c1	6.42	> 100		3 (≈ 1.1 µg/mL)	> 125
CCCc1cc(OCC(=O)Nc2cc(C)cc(C)c2)c2cc(OC)ccc2n1	6.44	12.6		12 (≈ 4.54 µg/mL)	> 250
Cc1cc(C)cc(NC(=O)COc2cc(C(F)(F)F)nc3c(C(F)(F)F)cccc23)c1	7.73	> 100	< 1	< 1	> 250
COc1ccc2nc(C)cc(OCC(=O)Nc3cc(OC)c(OC)c(OC)c3)c2c1	3.95	> 100	62	34 (≈ 14 µg/mL)	62
Cc1cc(C)cc(NC(=O)COc2cc(C)nc3ccc(OCc4ccccc4)cc23)c1	7.03	> 100	< 1	< 1	> 250
CCOc1ccc2nc(C(F)(F)F)cc(OCC(=O)Nc3cc(C)cc(C)c3)c2c1	7.55	> 100	< 0.3	< 1	> 250
COc1ccc2nc(C)cc(OC3CCN(c4ccccc4)C3=O)c2c1 (stereo not given)	4.99	100	55	215 (≈ 74.9 µg/mL)	125
COc1ccc2nc(C)cc(OCC(=O)Nc3cc(OC)c(Cl)cc3OC)c2c1	5.8	> 100		3 (≈ 1.25 µg/mL)	> 125
COc1ccc2nc(C)cc(OC(C)C(=O)Nc3cc(C)cc(C)c3)c2c1 (stereo not given)	5.76	39.8	32	61 (≈ 22.2 µg/mL)	125
Cc1cc(C)cc(NC(=O)COc2cc(C)nc3ccccc23)c1	5.39	> 100	37	55 (≈ 17.6 µg/mL)	24
COc1ccc2nc(C)cc(OCC(=O)NCc3cc(C)cc(C)c3)c2c1	5.25	> 100	< 0.3	92 (≈ 33.5 µg/mL)	31
COc1ccc2nc(C)c3nc(C(=S)Nc4cc(C)cc(C)c4)sc3c2c1		> 100	< 3	35 (≈ 13.8 µg/mL)	> 125
COc1ccc2nc(C)cc(OCC(=O)Nc3ccc(Cl)c(OC)c3)c2c1	5.09	> 100	57	13 (≈ 5.03 µg/mL)	> 125
CCOc1ccc2nc(C)cc(OCC(=O)Nc3cc(C)cc(C)c3)c2c1	5.98	> 100	< 3		> 250
CCC(Oc1cc(C)nc2ccc(OC)cc12)C(=O)Nc1cc(C)cc(C)c1 (stereo not given)	6.28	79.4	39	123 (≈ 46.6 µg/mL)	> 250
Cc1cc(C)cc(NC(=O)COc2cc(C)nc3ccc(Cl)cc23)c1	6.38	> 100		8 (≈ 2.84 µg/mL)	40
